The results in this text go back to ChEMBL document CHEMBL1142461, “In vitro biological evaluation of novel 7-O-dialkylaminoalkyl cytotoxic pectolinarigenin derivatives against a panel of human cancer cell lines” (Bioorg Med Chem Lett, 2008).

Data set [1] is described as follows: Antiproliferative activity against human 142BR cells after 48 hrs by sulforhodamine B assay. The format is functional, cell-based. The method in brief:
(§1)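 Cells grown in RPMI 1640 (ACHN, C32, COR-L23) or DMEM (142BR, A375, A549, Caco-2, Huh-7D12), seeded and allowed to attach for 24 h. Then exposed 48 h to six serial dilutions (DMSO ≤0.5% final, matched in solvent controls), in six replicates. Fixed with ice-cold 40% TCA for 1 h at 4 °C and SRB-stained, read at 564 nm. Survival taken as % of untreated control; IC50 from dose–response curve; mean ± SD.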

Data set [2] is described as follows: Antiproliferative activity against human Huh-7D12 cells after 48 hrs by sulforhodamine B assay. The format is functional, cell-based. Conditions: Huh-7D12, 48 h. In outline:
as §1

For the next data set, the system named is Caco-2. In words: Antiproliferative activity against human Caco-2 cells after 48 hrs by sulforhodamine B assay. In kind it is functional, cell-based. Conditions: Caco-2, 48 h. In outline: as §1
In the next data set the test system is COR-L23. In words: Antiproliferative activity against human COR-L23 cells after 48 hrs by sulforhodamine B assay. In kind it is functional, cell-based. Conditions: COR-L23, 48 h. In outline:
as §1

The subject of another data set is ACHN. In words: Antiproliferative activity against human ACHN cells after 48 hrs by sulforhodamine B assay. The format is functional, cell-based. In outline: as §1
The next data set deals with C32. In words: Antiproliferative activity against human C32 cells after 48 hrs by sulforhodamine B assay. The format is functional, cell-based. Conditions: C32, 48 h. In outline: as §1
The next data set relates to A549. In words: Antiproliferative activity against human A549 cells after 48 hrs by sulforhodamine B assay. In kind it is functional, cell-based. The following applies: A549, 48 h. The method in brief: as §1
A further data set relates to A-375. In words: Antiproliferative activity against human A375 cells after 48 hrs by sulforhodamine B assay. In kind it is functional, cell-based. The following applies: A-375, 48 h. In outline: as §1
The nature of data set [3]: Partition coefficient, log P of the compound. The format is physicochemical. Conditions: octanol/water.

A value given as a limit tells only on which side of the number the result lay.

In the case of `CCN(CC)CCOc1cc2oc(-c3ccc(OC)cc3)cc(=O)c2c(O)c1OC`, the IC50 in data set [1] was above 100 µM; in data set [2], above 100 µM; in the data set with Caco-2, above 100 µM; in the data set on COR-L23 it was 41.9 µM; with ACHN, 54.1 µM; in the data set with C32 it was above 100 µM. In addition, the values for the IC50 in the data set with A549 and in the data set on A-375 were 59.9 µM and above 100 µM, respectively. The logP in [3] stood at 3.

Take `COc1ccc(-c2cc(=O)c3c(O)c(OC)c(OCCN4CCOCC4)cc3o2)cc1`: the 50% inhibitory concentration (IC50) in data set [1] was above 100 µM; in data set [2] it was above 100 µM; in the data set with Caco-2 it was above 100 µM; in the data set with COR-L23, 39.5 µM; in the data set on ACHN, 55.7 µM; in the data set on C32, 47.6 µM. Besides, the results for the IC50 in the data set on A549 and in the data set on A-375 were 85.1 µM and 58.8 µM, respectively. The molecule also had a logP in data set [3] of 1.9.

Take `COc1ccc(-c2cc(=O)c3c(O)c(OC)c(O[C@@H]4O[C@H](CO[C@@H]5O[C@@H](C)[C@H](O)[C@@H](O)[C@H]5O)[C@@H](O)[C@H](O)[C@H]4O)cc3o2)cc1` [PECTOLINARIN]: the IC50 is above 100 µM in data set [1]; 50.8 µM in data set [2]; 6.2 µM in the data set with Caco-2; 5 µM with COR-L23; 17.2 µM in the data set with ACHN; 7.2 µM with C32. Further, the IC50 in the data set on A549 came out at 38.8 µM; in the data set with A-375, 32.9 µM. For the same molecule, the logP in data set [3] is -0.7.

`COc1ccc(-c2cc(=O)c3c(O)c(OC)c(OCCN4CCCC4)cc3o2)cc1`: the IC50 is above 100 µM in data set [1]; above 100 µM in [2]; above 100 µM with Caco-2; above 100 µM with COR-L23; 12.7 µM in the data set with ACHN; 54.7 µM with C32. Moreover, the IC50 in the data set with A549 was above 100 µM; with A-375, 38.6 µM. The molecule also yielded a logP in data set [3] of 2.6.

On to `COc1ccc(-c2cc(=O)c3c(O)c(OC)c(OCCN4CCCCC4)cc3o2)cc1`, for which the IC50 is above 100 µM in data set [1]; above 100 µM in data set [2]; 78.6 µM in the data set on Caco-2; 34.1 µM in the data set on COR-L23; 92.6 µM with ACHN; 63.6 µM in the data set on C32. The figures for the 50% inhibitory concentration (IC50) in the data set on A549 and in the data set with A-375 were 44.9 µM and 52.3 µM, respectively. Besides, in data set [3], the logP came to 3.

Take `COc1ccc(-c2cc(=O)c3c(O)c(OC)c(OCCCN(C)C)cc3o2)cc1`: the IC50 in [1] is above 100 µM; in [2], above 100 µM; in the data set with Caco-2 it was above 100 µM; in the data set with COR-L23 it was 7.2 µM; in the data set with ACHN, 10.8 µM; with C32, 8.9 µM. Besides, the IC50 with A549 worked out at 7.4 µM; in the data set on A-375, 7.7 µM. For the same molecule, the logP in data set [3] is 2.4.

On to `COc1ccc(-c2cc(=O)c3c(O)c(OC)c(OCCN(C)C)cc3o2)cc1`, for which the IC50 is above 100 µM in data set [1]; above 100 µM in data set [2]; above 100 µM in the data set on Caco-2; 9.2 µM in the data set with COR-L23; 10.5 µM with ACHN; above 100 µM with C32. The IC50 with A549 was 13.2 µM; in the data set with A-375 it was above 100 µM. In addition, the logP in [3] was found to be 2.3.

`COc1ccc(-c2cc(=O)c3c(O)c(OC)c(O)cc3o2)cc1` [PECTOLINARIGENIN]: the IC50 in [1] is above 100 µM; in data set [2], above 100 µM; in the data set with Caco-2, 5.3 µM; with COR-L23, 4.1 µM; in the data set on ACHN, 15.2 µM; in the data set with C32, 7 µM. Besides, the figures for the IC50 in the data set with A549 and in the data set on A-375 were 5.6 µM and 8.2 µM, respectively. This molecule also had a logP in data set [3] of 2.
